A selection: hits, their analogues and other compounds. The true share with any hit is near 2.1%.
EP2 mod: modulators of human EP2 prostaglandin E2 receptor; P43116; EP2-expressing cells, cAMP HTRF FRET, PGE2 co-stimulation; induction, % at 25 µM; hit rate 0.83% among 260,000; AID 940;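 active = compounds whose cAMP rise, as percent of the full-agonist control response, exceeds 60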;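 also: rat C6 glioma line stably carrying human EP2 under a CMV promoter; the protocol text gives 20 µM as final concentration; 100% = response of wells given 1 µM PGE2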
Target sequence (P43116 whole entry, looked up): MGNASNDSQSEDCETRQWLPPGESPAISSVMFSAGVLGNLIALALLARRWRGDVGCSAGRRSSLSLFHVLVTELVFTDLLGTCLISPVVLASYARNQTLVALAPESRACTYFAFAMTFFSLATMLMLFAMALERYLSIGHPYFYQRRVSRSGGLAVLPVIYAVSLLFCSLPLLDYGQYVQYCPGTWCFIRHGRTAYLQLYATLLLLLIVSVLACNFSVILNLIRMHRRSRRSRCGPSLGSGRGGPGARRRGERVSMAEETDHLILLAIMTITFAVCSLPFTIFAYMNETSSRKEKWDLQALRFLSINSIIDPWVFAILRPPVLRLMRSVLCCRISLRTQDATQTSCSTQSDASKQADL
Thrombin inh: blocks human thrombin protease activity; hit rate 0.26% among 220,000; alpha-thrombin, Boc-VPR-AMC fluorogenic substrate cleavage; AID 1046; inhibition, % at 5 µM; P00734;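 active = inhibition at or above 40%; inactive = inhibition below 40%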;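 also: 0% = enzyme with no compound and 100% = wells without enzyme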
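Assay system: human alpha-thrombin enzyme. Reagent: Boc-VPR-AMC substrate, 15 µM final. Compound dosing: one concentration per compound, 5 µM, with 0.2% DMSO. Incubation: room-temperature reaction. Technique: AMC fluorescence, 355/460 nm. Measure: % inhibition relative to enzyme controls and enzyme-free blanks.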
FXIIa inh: factor XIIa (human) inhibition | P00748 | purified FXIIa, Boc-QGR-AMC fluorogenic substrate, 2 h | inhibition, % at 5 µM | hit rate 0.3% among 220,000; in the data active = inhibition above about 40%;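 also: 0% = enzyme with no compound and 100% = blank without enzyme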
KLK5 inh: kallikrein 5 (human) inhibition. Q9Y337. recombinant hK5, fluorogenic AMC substrate cleavage. inhibition, % at 5 µM. hit rate 0.59% among 210,000. AID 873;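 active = inhibition of 40% or more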;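 also: 0% = enzyme controls without compound and 100% = no-enzyme blanks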
Target sequence (Q9Y337 67-293 limits assumed): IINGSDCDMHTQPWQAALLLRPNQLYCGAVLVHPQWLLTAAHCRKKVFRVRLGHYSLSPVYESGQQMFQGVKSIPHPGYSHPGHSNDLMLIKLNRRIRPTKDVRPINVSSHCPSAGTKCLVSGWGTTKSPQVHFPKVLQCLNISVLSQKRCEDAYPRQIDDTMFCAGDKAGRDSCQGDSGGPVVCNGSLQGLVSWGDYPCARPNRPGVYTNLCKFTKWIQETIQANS
FXIa inh: inhibitors of human coagulation factor XIa; AID 798; inhibition, % at 5 µM; hit rate 0.14% among 220,000; purified FXIa, Boc-Glu-Ala-Arg-AMC fluorogenic substrate; P03951;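 active = inhibition of at least 40%; inactive = inhibition below 40%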;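 also: fluorescence of freed AMC excited at 355 nm; 0% = enzyme without compound and 100% = no enzyme blank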
EP2 antag: blocks the human prostaglandin E2 receptor EP2; AID 1422; P43116; C6 glioma cells expressing human EP2, cAMP TR-FRET; cells stimulated with saturating PGE2; hit rate 0.52% among 260,000; inhibition, % at 25 µM;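 active = percent inhibition above 40 after rounding to a whole number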;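 also: rat C6 glioma host cells with rolipram phosphodiesterase inhibitor present; the protocol text gives 20 µM as final concentration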
EP2 cAMP induct: human EP2 receptor cAMP induction, negative in counter-screens. shares compounds with EP2 mod. C6 glioma EP2 cells, cAMP HTRF induction; plus low (about EC15) PGE2 agonist. calls only at 20 µM (by protocol). hit rate 47% among 1,300. AID 1080;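 active = cAMP induction above 50% in the main assay while under 30% in all four parallel counter assays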;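 also: rat C6 glioma cells stably expressing human EP2 receptor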
* = called active by the depositor; i = inactive; · = no result given; + = active, no number.

SMILES | EP2 mod | Thrombin inh | FXIIa inh | KLK5 inh | FXIa inh | EP2 antag | EP2 cAMP induct
O=C1C2C3c4ccccc4C(c4ccccc43)[C@@H]2c2nc3ccccc3n21 (stereo partly specified) | 75.2* | -5.1 | 11.2 | 7.0 | -4.6 | 11.4 | +
CCOC(=O)c1c(-c2ccc(C)cc2)csc1NC(=O)CCN1CC(C)OC(C)C1 (stereo unspecified) | 86.5* | -3.4 | 12.4 | -8.4 | 2.8 | 5.8 | +
COCCSc1ccccc1C(=O)Nc1ccc(S(=O)(=O)Nc2nccs2)cc1 | 2.2 | · | · | · | · | 6.6 | ·
CN(C)c1ccc(C(C(=O)NC2CCCC2)N(Cc2ccco2)C(=O)c2ccco2)cc1 (stereo unspecified) | 57.9 | · | · | · | · | 19.7 | ·
Cn1c(-c2ccccc2)cnc1SCC(=O)Nc1ccc(Br)cc1 | -65.4 | · | · | · | · | 10.2 | ·
O=C(c1ccccc1F)N1CCC(n2nc(-c3ccco3)ccc2=O)CC1 | -9.8 | · | · | · | · | · | ·
COc1nccnc1NS(=O)(=O)c1ccc(NC(=S)NC(=O)/C=C/c2cccs2)cc1 | -149.3 | · | · | · | · | 18.9 | ·
CCCn1c(SCC(=O)Nc2cc(Cl)ccc2C)nnc1-c1ccncc1 | -0.1 | · | · | · | · | 15.1 | ·
NCCc1c(-c2ccccc2)n(-c2ccccc2)c2ccccc12 | 71.8* | -4.0 | 6.3 | -0.4 | -3.3 | 2.7 | +
CC(C)Oc1nc(-c2ccccc2O)nc2ccccc12 | 79.9* | -0.8 | 20.2 | -17.3 | 15.8 | 9.9 | +
Cc1ccc2[nH]c(=O)c(CN(Cc3ccccc3)Cc3nnnn3C3CCCC3)cc2c1 | 57.0 | -2.4 | -16.8 | -9.0 | -6.6 | 8.7 | ·
N#CCSc1nc2c(c(C3CC=CCC3)c1C#N)CCC2 (stereo unspecified) | 77.8* | -1.0 | -1.6 | -0.6 | 0.2 | 4.6 | +
CC(Cc1ccc2c(c1)OCO2)CN1CCc2c(nc(N3CCCC(C)C3)[nH]c2=O)C1 (stereo unspecified) | -10.7 | · | · | · | · | · | ·
S=c1[nH]nc(Cc2ccccc2)n1Cc1ccco1 | 53.1 | 1.6 | 3.2 | 4.9 | -2.0 | -1.1 | i
O=c1[nH]nc(-c2cc3c(s2)CCCC3)o1 | 33.0 | · | · | · | · | · | ·
C[C@@H]1CC[C@H]2C(C)(C)C3CC12CC[C@@]3(C)O (stereo partly specified) | 65.4* | · | · | · | · | 11.1 | +
CCOC(=O)c1cc(C)sc1NC(=O)c1ccc(Cl)s1 | 65.0* | -5.6 | 7.6 | 0.5 | -2.9 | 6.7 | +
O=C(c1n[nH]c(=O)c2ccccc12)N1CCC(n2nnc(-c3ccccc3)n2)CC1 | -6.3 | · | · | · | · | 9.3 | ·
CCOC(=O)c1sc(NC(=O)C(CC)OC(=O)C(CC(C)C)NC(=O)c2ccccc2)nc1C (stereo unspecified) | 67.4* | 2.5 | 17.7 | -6.0 | 6.1 | 18.5 | i
COc1cccc(-c2nc(N3CC(C)CC(C)C3)c3ccccc3n2)c1O (stereo unspecified) | 69.7* | -3.7 | 0.0 | 10.4 | 1.6 | · | +
CCc1ccc(NC(=S)N(Cc2ccccc2)Cc2ccccn2)cc1 | 70.0* | 4.2 | 8.1 | 0.9 | -2.3 | 17.6 | i
CCOC(=O)C1=C(C)NC(=S)N(C(C)=O)C1c1ccc(Cl)cc1 (stereo unspecified) | -72.0 | -0.3 | 6.2 | -5.7 | 0.8 | 10.8 | ·
Cc1onc(-c2ccccc2)c1C(=O)N[C@@H]1C(=O)N2[C@@H]1SC(C)(C)[C@@H]2C(=O)O | 26.0 | · | 1.4 | -3.4 | 0.1 | · | ·
Cc1ccc(CSc2ncnc3c2cnn3Cc2ccccc2)cc1C | 66.5* | -0.2 | 7.7 | 6.2 | 3.3 | 5.4 | i
CCOC(=O)c1cc(CC)sc1NC(=O)c1ccc2c(c1)OCCO2 | 69.2* | -1.5 | 12.5 | -11.7 | 0.9 | 11.3 | +
SMILES | EP2 mod | Thrombin inh | FXIIa inh | KLK5 inh | FXIa inh | EP2 antag | EP2 cAMP induct
COc1ccc(-c2cc(-c3n[nH]c(=S)n3-c3cccc4ccccc34)[nH]n2)cc1 | 67.5* | -2.5 | 6.8 | 1.1 | 0.2 | 3.7 | i
Cc1cccnc1C1(O)CCN(C(=O)Cn2c(C(F)(F)F)nc3ccccc32)CC1 | 34.5 | · | · | · | · | · | ·
Cc1ccc(C2CC2c2n[nH]c(=S)n2-c2ccc(Cl)cc2)cc1 (stereo unspecified) | 53.2 | -0.9 | 0.1 | -51.3 | -13.3 | 5.8 | i
O=C(Cn1nc2n(Cc3ccc(F)cc3)c3ccccc3n2c1=O)N1CCOCC1 | 1.9 | · | · | · | · | 5.5 | ·
CC1Cc2ccccc2N1C(=O)CSc1ncnc2c1cnn2-c1ccccc1 (stereo unspecified) | -51.9 | · | · | · | · | 7.9 | ·
N#Cc1c(-c2ccco2)nc(SCC(=O)Nc2cccc(Cl)c2)[nH]c1=O | 63.7* | -9.4 | 2.7 | -5.6 | -1.2 | 21.4 | i
Cc1nc2c(c(C)nn2-c2ccccc2)c(C)c1Cl | 77.1* | -2.5 | 15.0 | -5.2 | 2.7 | 7.0 | i
Cc1ccccc1Cn1c2ccccc2c2cn[nH]c(=O)c21 | 62.3* | 1.9 | 10.4 | -1.3 | -0.7 | -6.9 | +
CCCC(C)c1nnc(NC(=O)c2ccc(F)cc2)s1 (stereo unspecified) | 1.8 | · | · | · | · | 9.5 | ·
Cc1ccc(S(=O)(=O)O/N=C2\CCCc3ccccc32)cc1 | 16.5 | -2.7 | -11.0 | -8.3 | 3.3 | 10.6 | ·
CCOc1ccc(N(CC(=O)N2CCCCC2)S(=O)(=O)c2ccc(F)cc2)cc1 | 1.4 | · | · | · | · | 5.8 | ·
CC(C)NC(=O)CSc1nnc(-c2ccco2)n1Cc1ccccc1 | 3.3 | · | · | · | · | 13.4 | ·
O=C(NCc1ccco1)c1ccc(=O)[nH]n1 | 67.3* | -8.8 | 13.8 | -12.7 | -3.9 | 12.5 | i
COc1c(O)ccc(/C=C(\C#N)c2nc3ccccc3[nH]2)c1[N+](=O)[O-] | 78.6* | -5.7 | 0.6 | -10.1 | 3.0 | 1.5 | +
Oc1ccccc1-c1nc(N2CCCC2)c2ccccc2n1 | 74.9* | -0.5 | 15.3 | -1.1 | -0.8 | 7.8 | i
O=c1c2[nH]c3cccc(Cl)c3c2ncn1CC1CCCO1 (stereo unspecified) | -9.3 | 2.3 | 10.6 | 0.9 | 2.1 | 4.8 | ·
c1cncc(-c2nc(N3CCCCCC3)c3ccccc3n2)c1 | 74.1* | 6.9 | 12.4 | -0.8 | 2.8 | · | +
C=CCn1c(-c2oc3nc(-c4ccccc4)cc(-c4ccccc4)c3c2N)n[nH]c1=S | 61.1* | -0.9 | 6.6 | -7.5 | 9.2 | 3.6 | i
Cc1nc2ccccc2c(=O)n1CC(=O)NC1CCCCC1 | 3.1 | · | · | · | · | 10.6 | ·
C=C(C)COc1ccc2c(c1)CC[C@@H]1[C@H]3C/C(=N/O)C(=O)[C@]3(C)CC[C@@H]21 | 63.1* | · | · | · | · | 30.1 | i
Cc1cc(C)cc(NC(=S)N(Cc2cccc(Br)c2)CC2CCC(C(=O)O)CC2)c1 (stereo unspecified) | 35.5 | -8.1 | 12.5 | -6.4 | 2.5 | 6.8 | ·
Cc1cccc(Cn2c(=O)n(Cc3ccco3)c(=O)c3ccccc32)c1 | 76.1* | -2.0 | 6.0 | 4.0 | -1.8 | 13.2 | i
